# Measured values published in ChEMBL document CHEMBL1134608, “Nucleosides and nucleotides. 200. Reinvestigation of 5'-N-ethylcarboxamidoadenosine derivatives: structure-activity relationships for P(3) purinoceptor-like proteins” (J Med Chem, 2001).
# What was measured:
# [1] = biological target: T1, Adenosine receptor A2b (Rattus norvegicus) (UniProt P29276); assay: Agonist activity as cAMP production in CHO cells expressing rat Adenosine A2B receptor at 100 uM; format: functional, cell-based
# T1 sequence (whole entry): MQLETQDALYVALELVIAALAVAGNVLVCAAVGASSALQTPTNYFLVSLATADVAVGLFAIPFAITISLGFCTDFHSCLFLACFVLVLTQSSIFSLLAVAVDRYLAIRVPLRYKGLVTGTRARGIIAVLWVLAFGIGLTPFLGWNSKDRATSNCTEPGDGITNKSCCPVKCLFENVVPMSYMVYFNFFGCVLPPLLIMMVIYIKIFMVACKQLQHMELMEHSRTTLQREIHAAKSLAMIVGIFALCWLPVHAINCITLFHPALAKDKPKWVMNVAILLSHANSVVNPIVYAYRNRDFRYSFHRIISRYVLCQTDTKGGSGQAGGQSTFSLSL
# Method in brief: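 Rat A2B receptor cDNA transfected into CHO cells; agonism read as cAMP production with test compound at 100 µM, given as percentage of NECA-induced activity.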
# [2] = biological target: T2, Adenosine receptor A3 (Rattus norvegicus, UniProt P28647); assay: Binding affinity for adenosine A3 receptor in CHO cell membranes using [125I]IB-MECA
# T2 sequence (P28647 whole entry): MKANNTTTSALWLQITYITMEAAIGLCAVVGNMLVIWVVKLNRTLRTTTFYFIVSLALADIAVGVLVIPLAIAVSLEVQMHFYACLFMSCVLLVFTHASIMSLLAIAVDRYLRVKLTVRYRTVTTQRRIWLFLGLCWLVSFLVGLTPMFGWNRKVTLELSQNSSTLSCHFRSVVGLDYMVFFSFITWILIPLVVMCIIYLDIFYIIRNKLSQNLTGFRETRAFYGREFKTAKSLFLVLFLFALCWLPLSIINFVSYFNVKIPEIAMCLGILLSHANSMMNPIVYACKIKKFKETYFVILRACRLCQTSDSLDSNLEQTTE
# [3] = biological target: Adenosine receptor A2a (Rattus norvegicus, UniProt P30543); assay: Binding affinity for Adenosine A2A receptor in rat brain membranes using [3H]CGS-21680; format: cell membranes
# Adenosine receptor A2a, sequence (P30543 whole entry): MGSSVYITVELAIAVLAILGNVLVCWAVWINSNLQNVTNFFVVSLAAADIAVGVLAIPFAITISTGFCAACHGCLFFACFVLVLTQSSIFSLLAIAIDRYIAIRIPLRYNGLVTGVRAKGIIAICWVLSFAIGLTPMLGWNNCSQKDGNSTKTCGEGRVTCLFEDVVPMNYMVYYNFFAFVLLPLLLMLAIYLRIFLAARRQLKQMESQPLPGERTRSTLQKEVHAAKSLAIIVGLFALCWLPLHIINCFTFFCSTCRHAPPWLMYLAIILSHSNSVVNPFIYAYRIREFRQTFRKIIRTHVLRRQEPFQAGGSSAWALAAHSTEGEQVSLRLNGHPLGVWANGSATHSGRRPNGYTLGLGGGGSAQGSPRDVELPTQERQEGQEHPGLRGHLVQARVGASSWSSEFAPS
# [4] = species: Rattus norvegicus; assay: Ratio of affinity for A2A and P3LP receptors
# [5] = biological target: T3, Adenosine receptor A1 (Rattus norvegicus, UniProt P25099); assay: Binding activity against Adenosine A1 receptor from rat brain membranes using [3H]8-cyclopentyl-1,3-dipropylxanthine (DPCPX)
# T3 sequence (P25099 whole entry): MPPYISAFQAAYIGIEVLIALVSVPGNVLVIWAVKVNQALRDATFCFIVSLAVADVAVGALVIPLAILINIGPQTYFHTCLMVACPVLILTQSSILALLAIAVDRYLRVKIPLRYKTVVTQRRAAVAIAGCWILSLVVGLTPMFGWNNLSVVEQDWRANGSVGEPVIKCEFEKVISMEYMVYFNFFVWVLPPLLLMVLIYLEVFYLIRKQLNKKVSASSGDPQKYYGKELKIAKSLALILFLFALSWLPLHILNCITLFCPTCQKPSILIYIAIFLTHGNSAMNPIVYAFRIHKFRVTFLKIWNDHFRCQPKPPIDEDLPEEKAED
# [6] = species: Rattus norvegicus; assay: Ratio of affinity for A1 AND P3LP receptor
# [7] = species: Rattus norvegicus; assay: Ratio of affinity for A3 and P3LP receptors
SMILES,Activity [1],Ki [2],Ki [3],Ratio [4],Ki [5],Ratio [6],Ratio [7]
Nc1ncnc2c1ncn2[C@@H]1O[C@H](C(=O)NC2CCCCC2)[C@@H](O)[C@H]1O,1.9%,15100 nM,2500 nM,137,5020 nM,275,830
CCCCCNC(=O)[C@H]1O[C@@H](n2cnc3c(N)ncnc32)[C@H](O)[C@@H]1O,3.4%,5560 nM,605 nM,49.6,979 nM,80.2,456
CCNC(=O)[C@H]1O[C@@H](n2cnc3c(N)ncnc32)[C@H](O)[C@@H]1O,100,,,,,,
C#CC(O)[C@H]1O[C@@H](n2cnc3c(N)ncnc32)[C@H](O)[C@@H]1O (some centres not stated),10%,310000 nM,2110 nM,105,897 nM,44.9,15500
